The record followed here is ChEMBL document CHEMBL4049387, “Combination of l-Carnitine with Lipophilic Linkage-Donating Gemcitabine Derivatives as Intestinal Novel Organic Cation Transporter 2-Targeting Oral Prodrugs” (J Med Chem, 2017).

As a reminder, the IC50 is the concentration needed to halve the response being measured.

Data set [1] concerns the target T1, Organic cation/carnitine transporter 2 (Homo sapiens, UniProt O76082).
T1 sequence (O76082 whole entry): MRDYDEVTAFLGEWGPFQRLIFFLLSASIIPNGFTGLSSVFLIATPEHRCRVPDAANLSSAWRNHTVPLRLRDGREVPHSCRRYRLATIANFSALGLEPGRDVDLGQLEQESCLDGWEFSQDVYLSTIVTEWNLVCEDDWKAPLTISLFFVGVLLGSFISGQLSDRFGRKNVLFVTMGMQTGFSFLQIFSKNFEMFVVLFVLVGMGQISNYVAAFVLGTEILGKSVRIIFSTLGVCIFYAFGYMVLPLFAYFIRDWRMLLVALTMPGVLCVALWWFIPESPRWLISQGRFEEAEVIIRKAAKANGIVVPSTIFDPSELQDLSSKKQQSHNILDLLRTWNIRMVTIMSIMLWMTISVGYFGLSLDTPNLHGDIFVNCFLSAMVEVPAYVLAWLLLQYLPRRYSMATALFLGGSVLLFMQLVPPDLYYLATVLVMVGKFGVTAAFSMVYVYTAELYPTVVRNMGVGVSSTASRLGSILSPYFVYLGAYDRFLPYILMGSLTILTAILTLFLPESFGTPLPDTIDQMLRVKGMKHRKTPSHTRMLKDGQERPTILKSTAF
Description: Ratio of drug transport assessed as OCTN2 transporter mediated drug uptake in human Caco2 cells at 1 to 800 uM in presence of Na+ to drug transport assessed as OCTN2 transporter mediated drug uptake in human Caco2 cells at 1 to 800 uM in presence of N-methyl-D-glucamine. The settings on record: caco-2, 800 µM. The data set is classed as ADME, cell-based. On the technique in general: Passage across Caco-2 layers is used to estimate intestinal permeability.

A short description of data set [2]: Half life in rat plasma at 5 uM by HPLC method. In kind it is ADME, cell-free. The method, boiled down:
(§1)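 Compound at 5 µM final in rat plasma, 20% rat hepatic homogenate or 20% rat intestinal homogenate at 37 °C for 24 h. Homogenates made by homogenizing 0.3 g saline-washed tissue in 1 mL saline, spun 13,000 rpm 4 °C 5 min. Sampled at intervals, analysed by HPLC. t1/2 = 0.693/k.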

Data set [3] is described as follows: Terminal half-life in Wistar rat at 50 mg/kg, po administered as single dose by UPLC-MS/MS method. In kind it is ADME, organism-based. As to conditions: in vivo, read-out: beta t1/2 (converted); call rule not given here. The method, boiled down:
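Wistar rats, six per group, single oral dose equivalent to 50 mg/kg gemcitabine; separate group given gemcitabine iv at 7.5 mg/kg. Oral sampling at 5, 10, 15, 30 min and 1, 2, 4, 6, 8, 12, 24 h; iv at 15, 30 min and 2, 4, 8, 12, 24 h. Blood into THU-pretreated heparinized tubes, centrifuged 3000 × g 15 min, plasma at -80 °C. Prodrug and gemcitabine quantified by UPLC-MS/MS. F = AUCpo×Div/AUCiv/Dpo×100%.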

In data set [4] the test system is Mus musculus. Description: Toxicity in Kunming mouse assessed as […] degeneration in kidney at 102 mg/kg, po administered once daily for 14 days by hematoxylin/eosin staining based optical microscopic analysis. The data set is classed as organism-based. The settings on record: in vivo, 336 h. Put shortly:
(§2)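 Kunming mice, four per group, dosed orally once daily for 14 days with 102 mg/kg or saline control; body weight recorded every other day. Heart, liver, spleen, lung and kidney fixed in 10% buffered formalin, paraffin-embedded, sectioned, stained with hematoxylin and eosin, and examined by optical microscopy.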

The test system of data set [5] is Mus musculus. Description: Toxicity in Kunming mouse assessed as fibrosis in spleen at 102 mg/kg, po administered once daily for 14 days by hematoxylin/eosin staining based optical microscopic analysis. In kind it is organism-based. As to conditions: in vivo, 336 h. Put shortly:
as §2

Another data set concerns BXPC-3. Briefly: Cytotoxicity against human BxPC3 cells assessed as decrease in cell viability after 48 hrs by MTT assay. The data set is classed as functional, cell-based. The method, boiled down:
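BxPC-3 and Caco-2 cells exposed to compounds for 48 h. Viability read by MTT assay kit. IC50 calculated from dose-response.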
A general note: Formazan colour is commonly taken as a measure of viable cells.

The subject of the next data set is Lung. Briefly: Drug uptake in mouse lung at 102 mg/kg, po administered as single dose at 0.5 hrs post dose. In kind it is ADME, organism-based. The settings on record: in vivo. The method, boiled down:
(§3)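 Mice, three per time point, single oral dose of 102 mg/kg (equivalent to 50 mg/kg gemcitabine). Heart, liver, spleen, lung, kidney and brain collected at 0.16, 0.5 and 2 h, rinsed in saline. 0.3 g tissue homogenized 1 min in 1 mL saline, spun 13,000 rpm 4 °C 5 min. Gemcitabine measured in supernatant.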

Data set [6] concerns Mus musculus. Briefly: Toxicity in Kunming mouse assessed as fibrosis in kidney at 102 mg/kg, po administered once daily for 14 days by hematoxylin/eosin staining based optical microscopic analysis. In kind it is organism-based. The settings on record: in vivo, 336 h. Put shortly: as §2
Data set [7] relates to Mus musculus. Description: Toxicity in Kunming mouse assessed as […] degeneration in hepatocytes at 102 mg/kg, po administered once daily for 14 days by hematoxylin/eosin staining based optical microscopic analysis. In kind it is organism-based. As to conditions: in vivo, 336 h. Put shortly:
as §2

The subject of another data set is Heart. Briefly: Drug uptake in mouse heart at 102 mg/kg, po administered as single dose at 2 hrs post dose. The data set is classed as ADME, organism-based. As to conditions: in vivo. The method, boiled down: as §3
The test system of data set [8] is Mus musculus. Description: Toxicity in Kunming mouse assessed as inflammatory infiltrates in kidney at 102 mg/kg, po administered once daily for 14 days by hematoxylin/eosin staining based optical microscopic analysis. The settings on record: in vivo, 336 h. The data set is classed as organism-based. The method, boiled down:
as §2

A further data set deals with Spleen. Description: Drug uptake in mouse spleen at 102 mg/kg, po administered as single dose at 0.5 hrs post dose. The data set is classed as ADME, organism-based. The settings on record: in vivo. Put shortly:
as §3

The target in data set [9] is T1, Organic cation/carnitine transporter 2. Briefly: Ratio of drug transport assessed as OCTN2 transporter mediated drug uptake in human Caco2 cells at 100 uM in absence of L-carnitine to drug transport assessed as OCTN2 transporter mediated drug uptake in human Caco2 cells at 100 uM in presence of L-carnitine. The data set is classed as ADME, cell-based. The settings on record: caco-2, 100 µM.

A short description of data set [10]: Half life in rat hepatic homogenates at 5 uM by HPLC method. In kind it is ADME, tissue-based, Liver. The method, boiled down: as §1
The target of data set [11] is T2, Organic cation/carnitine transporter 2 (Rattus norvegicus, UniProt O70594).
T2 sequence (O70594 whole entry): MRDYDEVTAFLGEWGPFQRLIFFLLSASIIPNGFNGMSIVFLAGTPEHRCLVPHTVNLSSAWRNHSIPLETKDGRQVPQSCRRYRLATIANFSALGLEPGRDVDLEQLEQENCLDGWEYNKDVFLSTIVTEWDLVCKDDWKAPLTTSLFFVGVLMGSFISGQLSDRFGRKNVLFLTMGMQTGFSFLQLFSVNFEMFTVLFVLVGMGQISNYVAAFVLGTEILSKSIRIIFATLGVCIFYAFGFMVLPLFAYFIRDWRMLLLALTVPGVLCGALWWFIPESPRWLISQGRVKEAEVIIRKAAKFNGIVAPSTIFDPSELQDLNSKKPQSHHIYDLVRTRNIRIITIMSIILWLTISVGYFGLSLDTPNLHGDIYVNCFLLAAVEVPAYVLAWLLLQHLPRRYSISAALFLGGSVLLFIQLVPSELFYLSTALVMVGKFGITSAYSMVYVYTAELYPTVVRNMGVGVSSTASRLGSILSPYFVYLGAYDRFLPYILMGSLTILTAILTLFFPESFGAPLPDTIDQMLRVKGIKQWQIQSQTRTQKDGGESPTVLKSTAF
Description: Ratio of drug transport assessed as OCTN2 transporter mediated effective permeability in rat duodenum at 76 uM in absence of L-carnitine to drug transport assessed as OCTN2 transporter mediated effective permeability in rat duodenum at 76 uM in presence of L-carnitine. In kind it is ADME.

For `C[N+](C)(C)CC(CC(=O)[O-])OC(=O)CCCCC(=O)Nc1ccn([C@@H]2O[C@H](CO)[C@@H](O)C2(F)F)c(=O)n1` (stereo partly specified), the results for the Ratio in data set [1], in data set [9] and in data set [11] were 2 to 10, 2.2 to 3.7 and 11, respectively. Moreover, the figures for the half-life at 5 µM in data set [2] and in [10] were 6.2 h and 17.4 h, respectively. In [3], the half-life is 6.8 h. Further, the Activity result with Mus musculus [4] was “Non-Toxic”; with Mus musculus [5], “Non-Toxic”; in the data set on BXPC-3, “Dose-dependent effect”; in the data set on Mus musculus [6], “Non-Toxic”; in the data set with Mus musculus [7], “Non-Toxic”; with Mus musculus [8] it was “Non-Toxic”. For the same compound, the IC50 in the data set with BXPC-3 (BXPC-3, 48 h) was 320 nM. Moreover, the Drug uptake entry is given as “Active” in the data set with Lung, “Not Active” in the data set with Heart and “Active” in the data set with Spleen.
